Measured values from ChEMBL document CHEMBL1129266, “Synthesis and biological activity of NK-1 selective, N-backbone cyclic analogs of the C-terminal hexapeptide of substance P” (J Med Chem, 1996).
Starred links: 1 amine or outer side, 2 acyl side, 3 side chain; linkers in the order of their positions; H or OH if unused. Positions of bridges follow the written chain, without caps; N, C: chain ends. Non-standard residues stand in square brackets, D forms with d. Residues, ends and D or L forms follow the SMILES beside them. *: point of attachment. N(6-aminohexyl)Gly = O=C(CN(CCCCCCN[*:3])[*:1])[*:2]; NGly(3-aminopropyl) = O=C(CN(CCCN[*:3])[*:1])[*:2]; N(2-Aminoethyl)Gly = O=C(CN(CCN[*:3])[*:1])[*:2]; Adipoyl = O=C(CCCCC(=O)[*:2])[*:1]; Glutaryl = O=C(CCCC(=O)[*:2])[*:1]; X2 = CC(=O)NCCCN(CC(=O)[*:2])[*:1]; Gly(N(CH2)3NH2) = NCCCNCC(=O)O; Suc = O=C(CCC(=O)[*:2])[*:1]; X1 = CNC(=O)CCCCC(=O)*

What was measured:
Neuromedin-K receptor [1] = molecular target: T1, Neuromedin-K receptor (Rattus norvegicus, UniProt P16177); assay: Effective concentration to activate Tachykinin receptor 3 in rat portal vein(RPV).
T1 sequence (P16177 whole entry): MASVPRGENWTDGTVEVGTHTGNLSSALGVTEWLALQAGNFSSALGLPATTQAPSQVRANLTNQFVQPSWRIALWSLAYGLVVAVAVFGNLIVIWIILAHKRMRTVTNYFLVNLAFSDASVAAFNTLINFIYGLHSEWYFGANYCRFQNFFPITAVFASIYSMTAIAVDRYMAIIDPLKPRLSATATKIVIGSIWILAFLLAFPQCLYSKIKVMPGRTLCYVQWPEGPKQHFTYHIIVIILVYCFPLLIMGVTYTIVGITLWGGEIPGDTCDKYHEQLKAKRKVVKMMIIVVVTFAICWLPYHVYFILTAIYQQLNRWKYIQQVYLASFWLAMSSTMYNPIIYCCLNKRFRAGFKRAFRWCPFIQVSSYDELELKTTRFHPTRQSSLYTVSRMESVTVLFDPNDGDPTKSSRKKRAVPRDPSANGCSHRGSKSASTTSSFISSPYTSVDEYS
Summary of the method: (§1)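 Portal vein from rat killed by decapitation, mounted in a bath at 37 °C under about 0.5 g tension and equilibrated for 1 h. Peptides were then added at 20 min intervals to avoid receptor desensitization, and contractile responses were recorded.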

Substance-P receptor = Substance-P receptor (Cavia porcellus, UniProt P30547); assay: Effective concentration to activate Tachykinin receptor 1 in guinea pig ileum(GPI); format: tissue-based
Sequence of Substance-P receptor (P30547 whole entry): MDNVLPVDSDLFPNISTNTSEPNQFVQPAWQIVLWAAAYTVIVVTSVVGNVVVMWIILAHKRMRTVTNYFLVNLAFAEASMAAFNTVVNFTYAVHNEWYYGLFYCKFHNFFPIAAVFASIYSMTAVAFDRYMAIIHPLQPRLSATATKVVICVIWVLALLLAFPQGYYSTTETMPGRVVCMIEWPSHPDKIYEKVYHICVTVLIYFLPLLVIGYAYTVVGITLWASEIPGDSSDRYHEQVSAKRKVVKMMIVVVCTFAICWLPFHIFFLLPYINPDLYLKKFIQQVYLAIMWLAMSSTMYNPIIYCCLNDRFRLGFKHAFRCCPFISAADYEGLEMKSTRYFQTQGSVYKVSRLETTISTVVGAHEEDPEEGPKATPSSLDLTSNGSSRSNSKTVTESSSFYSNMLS

Substance-K receptor [2] = molecular target: T2, Substance-K receptor (Rattus norvegicus, UniProt P16610); assay: Effective concentration to activate Tachykinin receptor 2 in rat vas deferens (RVD)
T2 sequence (P16610 whole entry): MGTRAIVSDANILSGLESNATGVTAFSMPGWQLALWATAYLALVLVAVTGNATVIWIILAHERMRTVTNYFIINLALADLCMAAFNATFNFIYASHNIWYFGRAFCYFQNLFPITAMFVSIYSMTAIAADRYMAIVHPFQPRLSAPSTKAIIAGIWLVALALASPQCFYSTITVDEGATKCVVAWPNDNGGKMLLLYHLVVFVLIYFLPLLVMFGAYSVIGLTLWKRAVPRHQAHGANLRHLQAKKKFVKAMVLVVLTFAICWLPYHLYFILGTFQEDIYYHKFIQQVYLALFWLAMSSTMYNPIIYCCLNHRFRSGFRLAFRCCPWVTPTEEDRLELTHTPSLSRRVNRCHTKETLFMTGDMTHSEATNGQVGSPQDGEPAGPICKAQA

Neuromedin-K receptor [3] = molecular target: T1, Neuromedin-K receptor; assay: Effective concentration to activate Tachykinin receptor 3 in rat portal vein (RPV); summary of the method: as §1
Substance-K receptor [4] = molecular target: T2, Substance-K receptor; assay: Effective concentration to activate Tachykinin receptor 2 in rat vas deferens(RVD)

| Molecule | EC50 (Neuromedin-K receptor [1]) | EC50 (Substance-P receptor) | EC50 (Substance-K receptor [2]) | EC50 (Neuromedin-K receptor [3]) | EC50 (Substance-K receptor [4]) |
| --- | --- | --- | --- | --- | --- |
| CSCC[C@H](NC(=O)[C@H](CC(C)C)NC(=O)CN1CCCNC(=O)CCCCC(=O)N[C@@H](CCCN=C(N)N)C(=O)N[C@@H](Cc2ccccc2)C(=O)N[C@@H](Cc2ccccc2)C1=O)C(N)=O (RFF[NGly(3-aminopropyl)]LM-NH2; linker N-4 via Adipoyl) | – | 5 nM | > 200 µM | > 10000 nM | – |
| CSCC[C@H](NC(=O)[C@H](CC(C)C)NC(=O)CN1CCNC(=O)CCC(=O)N[C@@H](CCCNC(=N)N)C(=O)N[C@@H](Cc2ccccc2)C(=O)N[C@@H](Cc2ccccc2)C1=O)C(N)=O (RFF[N(2-Aminoethyl)Gly]LM-NH2; linker N-4 via Suc) | – | 4000 nM | > 50 µM | > 10000 nM | – |
| CSCC[C@H](NC(=O)[C@H](CC(C)C)NC(=O)CN1CCCNC(=O)CCCC(=O)N[C@@H](CCCN=C(N)N)C(=O)N[C@@H](Cc2ccccc2)C(=O)N[C@@H](Cc2ccccc2)C1=O)C(N)=O (RFF[NGly(3-aminopropyl)]LM-NH2; linker N-4 via Glutaryl) | – | 11 nM | > 50 µM | > 10000 nM | – |
| CSCC[C@H](NC(=O)[C@H](CC(C)C)NC(=O)CN1CCCCCCNC(=O)CCCC(=O)N[C@@H](CCCN=C(N)N)C(=O)N[C@@H](Cc2ccccc2)C(=O)N[C@@H](Cc2ccccc2)C1=O)C(N)=O (RFF[N(6-aminohexyl)Gly]LM-NH2; linker N-4 via Glutaryl) | – | 60 nM | > 50 µM | 1000 nM | – |
| CSCC[C@H](NC(=O)[C@H](CC(C)C)NC(=O)CN(CCCN)C(=O)[C@H](Cc1ccccc1)NC(=O)[C@H](Cc1ccccc1)NC(=O)[C@H](CCCNC(=N)N)NC(C)=O)C(N)=O (Ac-RFF[Gly(N(CH2)3NH2)]LM-NH2) | – | 300 nM | > 100 µM | 2000 nM | – |
| CSCC[C@H](NC(=O)[C@H](CC(C)C)NC(=O)CNC(=O)[C@H](Cc1ccccc1)N(C)C(=O)[C@H](Cc1ccccc1)NC(=O)[C@H](CC(=O)O)NC(=O)CCC(=O)O)C(N)=O [SENKTIDE] | – | 35000 nM | > 200 µM | – | – |

The next lines start with the values.

| EC50 (Neuromedin-K receptor [1]) | EC50 (Substance-P receptor) | EC50 (Substance-K receptor [2]) | EC50 (Neuromedin-K receptor [3]) | EC50 (Substance-K receptor [4]) | Molecule |
| --- | --- | --- | --- | --- | --- |
| > 50000 nM | 3 nM | > 200 µM | – | – | Ac-RFFPLM-NH2 |
| – | 160 nM | > 50 µM | 1000 nM | – | CSCC[C@H](NC(=O)[C@H](CC(C)C)NC(=O)CN1CCCCCCNC(=O)CCC(=O)N[C@@H](CCCN=C(N)N)C(=O)N[C@@H](Cc2ccccc2)C(=O)N[C@@H](Cc2ccccc2)C1=O)C(N)=O (RFF[N(6-aminohexyl)Gly]LM-NH2; linker N-4 via Suc) |
| – | 180 nM | > 50 µM | > 10000 nM | – | CSCC[C@H](NC(=O)[C@H](CC(C)C)NC(=O)CN1CCCNC(=O)CCC(=O)N[C@@H](CCCN=C(N)N)C(=O)N[C@@H](Cc2ccccc2)C(=O)N[C@@H](Cc2ccccc2)C1=O)C(N)=O (RFF[NGly(3-aminopropyl)]LM-NH2; linker N-4 via Suc) |
| – | > 10000 nM | > 50 µM | > 10000 nM | – | CSCC[C@H](NC(=O)[C@H](CC(C)C)NC(=O)CN1CCNC(=O)CCC(=O)NCC(=O)N[C@@H](CCCN=C(N)N)C(=O)N[C@@H](Cc2ccccc2)C(=O)N[C@@H](Cc2ccccc2)C1=O)C(N)=O (GRFF[N(2-Aminoethyl)Gly]LM-NH2; linker N-5 via Suc) |
| 2000 nM | 400 nM | – | – | > 100 µM | CNC(=O)CCCCC(=O)N[C@@H](CCCNC(=N)N)C(=O)N[C@@H](Cc1ccccc1)C(=O)N[C@@H](Cc1ccccc1)C(=O)N(CCCNC(C)=O)CC(=O)N[C@@H](CC(C)C)C(=O)N[C@@H](CCSC)C(N)=O (X1-RFF[X2]LM-NH2) |
